The test concerns the target human GPR68 (Homo sapiens, UniProt Q15743). Kind of test: GloSensor cAMP assay, proton-mediated Gs-cAMP production at human GPR68. Type of test: cell-based. To be noted: for Δ: difference of Log(αβ/KB) from that of 1; for Δ / −Log (KB) / Log (αβ/KB): human GPR68; for Log (α): affinity cooperativity; for Log (α) / Log (β): human GPR68, HEK293T, Gs-cAMP; for Log (α) / −Log (KB) / Log (αβ/KB) / Log (β): mean ± SEM; for −Log (KB): allosteric binding affinity from functional assay; for Log (αβ/KB): allosteric index; for Log (β): efficacy cooperativity. In outline:
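HEK293T cells were transiently transfected with receptor and GloSensor cAMP plasmids, overnight (16–20 h). Cells were plated on poly-L-Lys in DMEM + 1% dFBS for 6–24 h, then loaded with 3.5 mM luciferin (HBSS, 20 mM TAPS, pH 8.40) for 1 h at 37 °C. Drug was applied in Ca/Mg-free HBSS pH buffers (MES 5.60–6.70, HEPES 6.80–8.20, TAPS 8.30–8.60) with 10 μM Ro 20-1724. Luminescence was read at 20–30 min.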
On the technique in general: cAMP levels reflect the balance of adenylyl cyclase and phosphodiesterase activity.

33 molecules from publication PMC6923801 (Journal of medicinal chemistry, 2019) can be followed below.

Chain of human GPR68 (Q15743 whole entry): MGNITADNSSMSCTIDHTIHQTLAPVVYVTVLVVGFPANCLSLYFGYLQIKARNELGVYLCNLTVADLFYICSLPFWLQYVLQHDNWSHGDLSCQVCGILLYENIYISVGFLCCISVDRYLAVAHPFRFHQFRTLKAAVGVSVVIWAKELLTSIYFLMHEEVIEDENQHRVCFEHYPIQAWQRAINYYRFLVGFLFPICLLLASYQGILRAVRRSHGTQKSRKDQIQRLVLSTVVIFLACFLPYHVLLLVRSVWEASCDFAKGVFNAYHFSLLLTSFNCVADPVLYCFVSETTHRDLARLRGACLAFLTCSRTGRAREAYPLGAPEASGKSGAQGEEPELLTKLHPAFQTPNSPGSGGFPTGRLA

In turn, `CNc1nc(NCc2ccccc2)nc(-c2ccccc2CO)n1` [Compound 5] gave a Kb of 30.9 µM and a Δ of 0.05.
`CCNc1nc(NCc2ccccc2)nc(-c2ccccc2CO)n1` [Compound 6, (2-(4-(Benzylamino)-6-(ethylamino)-1,3,5-triazin-2-yl)phenyl)-methanol] had a Kb of 23.4 µM and a Δ of 0.03.
Turning to `Nc1cc(-c2ccccc2CO)nc(NCc2ccccc2)n1` [Compound 10, (2-(6-Amino-2-(benzylamino)pyrimidin-4-yl)phenyl)methanol], the “Log (α)” value is listed as “Weak PAM”, the “−Log (KB)” value was “Weak PAM”, the “Log (αβ/KB)” value is reported as “Weak PAM” and the Δ result is “Weak PAM”. Moreover, the “Log (β)” value is given as “Weak PAM”.
Take `Nc1nc(NCc2ccccc2)nc(-c2ccccc2)n1` [Compound 13, N^2-Benzyl-6-phenyl-1,3,5-triazine-2,4-diamine]: the “Log (α)” value is given as “Inactive”, the “−Log (KB)” value is “Inactive”, the “Log (αβ/KB)” value is recorded as “Inactive” and the Δ entry was “Inactive”. Moreover, the “Log (β)” value is recorded as “Inactive”.
On to `Cc1ccccc1-c1nc(N)nc(NCc2ccccc2)n1` [Compound 14, N^2-Benzyl-6-(o-tolyl)-1,3,5-triazine-2,4-diamine], for which the “Log (α)” value is listed as “Weak PAM”, the “−Log (KB)” value is “Weak PAM”, the “Log (αβ/KB)” value was “Weak PAM” and the Δ entry is “Weak PAM”. Also, the “Log (β)” value is “Weak PAM”.
`CC(=O)c1ccccc1-c1nc(N)nc(NCc2ccccc2)n1` [Compound 15, 1-(2-(4-Amino-6-(benzylamino)-1,3,5-triazin-2-yl)phenyl)ethan-1-one]: the “Log (α)” value was “Weak PAM”, the “−Log (KB)” value is reported as “Weak PAM”, the “Log (αβ/KB)” value is recorded as “Weak PAM” and the Δ entry is on record as “Weak PAM”. Also, the “Log (β)” value is on record as “Weak PAM”.
With `CC(O)c1ccccc1-c1nc(N)nc(NCc2ccccc2)n1` (stereo not drawn) [Compound 16, 1-(2-(4-Amino-6-(benzylamino)-1,3,5-triazin-2-yl)phenyl)ethan-1-ol], the “Log (α)” value was “Weak PAM”, the “−Log (KB)” value is given as “Weak PAM”, the “Log (αβ/KB)” value was “Weak PAM” and the Δ entry is recorded as “Weak PAM”. Also, the “Log (β)” value is on record as “Weak PAM”.
Regarding `NCc1ccccc1-c1nc(N)nc(NCc2ccccc2)n1` [Compound 18, 6-(2-(Aminomethyl)phenyl)-N^2-benzyl-1,3,5-triazine-2,4-diamine], the Kb is 138 µM and the Δ was −0.30.
Consider `CNCc1ccccc1-c1nc(N)nc(NCc2ccccc2)n1` [Compound 19, N^2-Benzyl-6-(2-((methylamino)methyl)phenyl)-1,3,5-triazine-2,4-diamine], for which the “Log (α)” value is reported as “Weak PAM”, the “−Log (KB)” value is reported as “Weak PAM”, the “Log (αβ/KB)” value is “Weak PAM” and the Δ result is on record as “Weak PAM”. Moreover, the “Log (β)” value was “Weak PAM”.
`Nc1nc(NCc2ccccc2)nc(-c2cccc(F)c2CO)n1` [Compound 22, (2-(4-Amino-6-(benzylamino)-1,3,5-triazin-2-yl)-6-fluorophenyl)-methanol] had a Kb of 97.7 µM and a Δ of −0.45.
Molecule `Nc1nc(NCc2ccccc2)nc(-c2ccc(F)cc2CO)n1` [Compound 23, (2-(4-Amino-6-(benzylamino)-1,3,5-triazin-2-yl)-5-fluorophenyl)-methanol] gave a Kb of 26.3 µM and a Δ of 0.15.
For `Nc1nc(NCc2ccccc2)nc(-c2cc(F)ccc2CO)n1` [Compound 24, (2-(4-Amino-6-(benzylamino)-1,3,5-triazin-2-yl)-4-fluorophenyl)-methanol], the Kb was 26.3 µM and the Δ was determined as 0.38.
Molecule `Nc1nc(NCc2ccccc2)nc(-c2c(F)cccc2CO)n1` [Compound 25, (2-(4-Amino-6-(benzylamino)-1,3,5-triazin-2-yl)-3-fluorophenyl)-methanol] showed a Kb of 204 µM and a Δ of −0.12.
The molecule `Nc1nc(NCc2ccccc2)nc(-c2ccc(Cl)cc2CO)n1` [Compound 26, (2-(4-Amino-6-(benzylamino)-1,3,5-triazin-2-yl)-5-chlorophenyl)methanol] gave a Kb of 17.4 µM and a Δ of 0.56.
`Nc1nc(NCc2ccccc2)nc(-c2cc(Cl)ccc2CO)n1` [Compound 27, (2-(4-Amino-6-(benzylamino)-1,3,5-triazin-2-yl)-4-chlorophenyl)methanol] had a Kb of 32.4 µM and a Δ of 0.47.
`Nc1nc(NCc2ccccc2)nc(-c2c(Cl)cccc2CO)n1` [Compound 28, (2-(4-Amino-6-(benzylamino)-1,3,5-triazin-2-yl)-3-chlorophenyl)methanol]: the Kb is 37.2 µM and the Δ is recorded as 0.25.
Molecule `COc1cccc(-c2nc(N)nc(NCc3ccccc3)n2)c1CO` [Compound 29, (2-(4-Amino-6-(benzylamino)-1,3,5-triazin-2-yl)-6-methoxyphenyl)methanol] had a Kb of 69.2 µM and a Δ of −0.45.
As to `COc1ccc(-c2nc(N)nc(NCc3ccccc3)n2)c(CO)c1` [Compound 30], the Kb was 75.9 µM and the Δ is −0.34.
For the molecule `COc1ccc(CO)c(-c2nc(N)nc(NCc3ccccc3)n2)c1` [Compound 31, (2-(4-Amino-6-(benzylamino)-1,3,5-triazin-2-yl)-4-methoxyphenyl)methanol], the Kb is 102 µM and the Δ was −0.54.
As for `COc1cccc(CO)c1-c1nc(N)nc(NCc2ccccc2)n1` [Compound 32, (2-(4-Amino-6-(benzylamino)-1,3,5-triazin-2-yl)-3-methoxyphenyl)methanol], the “Log (α)” value was “Weak PAM”, the “−Log (KB)” value is recorded as “Weak PAM”, the “Log (αβ/KB)” value was “Weak PAM” and the Δ entry is listed as “Weak PAM”. For the same molecule, the “Log (β)” value is reported as “Weak PAM”.
`CCOc1ccc(-c2nc(N)nc(NCc3ccccc3)n2)c(CO)c1` [Compound 37, (2-(4-Amino-6-(benzylamino)-1,3,5-triazin-2-yl)-5-ethoxyphenyl)methanol] showed a Kb of 42.7 µM and a Δ of 0.03.
For `CC(C)Oc1ccc(-c2nc(N)nc(NCc3ccccc3)n2)c(CO)c1` [Compound 38, (2-(4-Amino-6-(benzylamino)-1,3,5-triazin-2-yl)-5-isopropoxyphenyl)methanol], the Kb was 12.3 µM and the Δ was determined as 0.43.
For the molecule `Nc1nc(NCc2ccccc2F)nc(-c2ccccc2CO)n1` [Compound 41, (2-(4-Amino-6-((2-fluorobenzyl)amino)-1,3,5-triazin-2-yl)-phenyl)methanol], the Kb was 53.7 µM and the Δ is 0.25.
`Nc1nc(NCc2cccc(F)c2)nc(-c2ccccc2CO)n1` [Compound 42, (2-(4-Amino-6-((3-fluorobenzyl)amino)-1,3,5-triazin-2-yl)-phenyl)methanol] showed a Kb of 30.2 µM and a Δ of 0.24.
For `Nc1nc(NCc2ccc(F)cc2)nc(-c2ccccc2CO)n1` [Compound 43, (2-(4-Amino-6-((4-fluorobenzyl)amino)-1,3,5-triazin-2-yl)-phenyl)methanol], in that order: 107 µM and 0.11.
The molecule `Nc1nc(NCc2ccccc2Cl)nc(-c2ccccc2CO)n1` [Compound 44, (2-(4-Amino-6-((2-chlorobenzyl)amino)-1,3,5-triazin-2-yl)-phenyl)methanol] gave a Kb of 8.51 µM and a Δ of 0.63.
In turn, `Nc1nc(NCc2cccc(Cl)c2)nc(-c2ccccc2CO)n1` [Compound 45, (2-(4-Amino-6-((3-chlorobenzyl)amino)-1,3,5-triazin-2-yl)-phenyl)methanol] showed a Kb of 10.7 µM and a Δ of 0.59.
The molecule `Nc1nc(NCc2ccccc2C(F)(F)F)nc(-c2ccccc2CO)n1` [Compound 47, (2-(4-Amino-6-((2-(trifluoromethyl)benzyl)amino)-1,3,5-triazin-2-yl)phenyl)methanol] gave a Kb of 8.91 µM and a Δ of 0.65.
For the molecule `Nc1nc(NCc2cccc(C(F)(F)F)c2)nc(-c2ccccc2CO)n1` [Compound 48, (2-(4-Amino-6-((3-(trifluoromethyl)benzyl)amino)-1,3,5-triazin-2-yl)phenyl)methanol], the Kb is 7.76 µM and the Δ was 0.76.
`Nc1nc(NCc2ccc(C(F)(F)F)cc2)nc(-c2ccccc2CO)n1` [Compound 49, (2-(4-Amino-6-((4-(trifluoromethyl)benzyl)amino)-1,3,5-triazin-2-yl)phenyl)methanol] gave a Kb of 9.33 µM and a Δ of 0.79.
In turn, `Cc1ccccc1CNc1nc(N)nc(-c2ccccc2CO)n1` [Compound 50, (2-(4-Amino-6-((2-methylbenzyl)amino)-1,3,5-triazin-2-yl)-phenyl)methanol] had a Kb of 20 µM and a Δ of 0.26.
Molecule `Cc1cccc(CNc2nc(N)nc(-c3ccccc3CO)n2)c1` [Compound 51, (2-(4-Amino-6-((3-methylbenzyl)amino)-1,3,5-triazin-2-yl)-phenyl)methanol] gave a Kb of 39.8 µM and a Δ of 0.26.
With `Cc1ccc(CNc2nc(N)nc(-c3ccccc3CO)n2)cc1` [Compound 52, (2-(4-Amino-6-((4-methylbenzyl)amino)-1,3,5-triazin-2-yl)-phenyl)methanol], the Kb was 41.7 µM and the Δ was 0.29.
